According to ChEMBL document CHEMBL2146445, “Discovery of BIIB042, a Potent, Selective, and Orally Bioavailable γ-Secretase Modulator” (ACS Med Chem Lett, 2011):
Values belong to the compound of their own block, whether it stands above or below them. Active and inactive are the calls of the source. The calls are words filed in the database; no cut-off is given here.

Columns and labels:
[1] = Modulation of gamma-secretase in CHO cells overexpressing APP V717 mutant assessed as increase in amyloid beta38 level after 17 hrs by ELISA; format: cell-based; conditions: Cricetulus griseus
Procedure, shortened: (§1)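 CHO cells overexpressing APP V717F; Aβ42, Aβ40 and Aβ38 quantified together in each well by multiplex Aβ ELISA. EC50 is the mean of at least two determinations.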

Plasma [2] = experiment: Plasma concentration in CF1 mouse at 10 mg/kg, po; format: ADME, organism-based; set-up: dose 10 mg/kg, route oral; conditions: in vivo
Procedure, shortened: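 Wild-type (CF-1) mice given compound orally as a solution in ethanol:propylene glycol:10% solutol (1:1:8). Animals sacrificed 4 h post-dose; brain and plasma collected for drug exposure and Aβ levels.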

Brain = experiment: Drug uptake in CF1 mouse brain at 10 mg/kg, po; format: ADME, organism-based; set-up: dose 10 mg/kg, route oral; conditions: in vivo, read-out: Drug uptake
Procedure, shortened: (§2)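 Wild-type CF-1 mice received a single oral dose as a solution in ethanol:propylene glycol:10% solutol (1:1:8). Animals were sacrificed 4 h after dosing. Brain and plasma were collected for drug concentration and Aβ levels. Aβ change was expressed relative to vehicle-treated controls.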

[3] = Modulation of gamma-secretase in CHO cells overexpressing APP V717 mutant assessed as reduction in amyloid beta42 level after 17 hrs by ELISA; format: cell-based; conditions: Cricetulus griseus; procedure, shortened: as §1
CHO = experiment: Modulation of gamma-secretase in CHO cells overexpressing APP V717 mutant assessed as effect on amyloid beta40 level after 17 hrs by ELISA; format: cell-based; conditions: Cricetulus griseus; procedure, shortened: as §1
Mus musculus = experiment: Antialzheimer activity in CF1 mouse assessed as reduction in amyloid beta 42 level in brain at 10 mg/kg, po; format: functional; set-up: scale not given: the % may be the effect or the level left; procedure, shortened: as §2
[4] = target: Voltage-gated inwardly rectifying potassium channel KCNH2 (Homo sapiens, UniProt Q12809); experiment: Inhibition of human ERG by patch clamp assay
Sequence of Voltage-gated inwardly rectifying potassium channel KCNH2 (Q12809 whole entry): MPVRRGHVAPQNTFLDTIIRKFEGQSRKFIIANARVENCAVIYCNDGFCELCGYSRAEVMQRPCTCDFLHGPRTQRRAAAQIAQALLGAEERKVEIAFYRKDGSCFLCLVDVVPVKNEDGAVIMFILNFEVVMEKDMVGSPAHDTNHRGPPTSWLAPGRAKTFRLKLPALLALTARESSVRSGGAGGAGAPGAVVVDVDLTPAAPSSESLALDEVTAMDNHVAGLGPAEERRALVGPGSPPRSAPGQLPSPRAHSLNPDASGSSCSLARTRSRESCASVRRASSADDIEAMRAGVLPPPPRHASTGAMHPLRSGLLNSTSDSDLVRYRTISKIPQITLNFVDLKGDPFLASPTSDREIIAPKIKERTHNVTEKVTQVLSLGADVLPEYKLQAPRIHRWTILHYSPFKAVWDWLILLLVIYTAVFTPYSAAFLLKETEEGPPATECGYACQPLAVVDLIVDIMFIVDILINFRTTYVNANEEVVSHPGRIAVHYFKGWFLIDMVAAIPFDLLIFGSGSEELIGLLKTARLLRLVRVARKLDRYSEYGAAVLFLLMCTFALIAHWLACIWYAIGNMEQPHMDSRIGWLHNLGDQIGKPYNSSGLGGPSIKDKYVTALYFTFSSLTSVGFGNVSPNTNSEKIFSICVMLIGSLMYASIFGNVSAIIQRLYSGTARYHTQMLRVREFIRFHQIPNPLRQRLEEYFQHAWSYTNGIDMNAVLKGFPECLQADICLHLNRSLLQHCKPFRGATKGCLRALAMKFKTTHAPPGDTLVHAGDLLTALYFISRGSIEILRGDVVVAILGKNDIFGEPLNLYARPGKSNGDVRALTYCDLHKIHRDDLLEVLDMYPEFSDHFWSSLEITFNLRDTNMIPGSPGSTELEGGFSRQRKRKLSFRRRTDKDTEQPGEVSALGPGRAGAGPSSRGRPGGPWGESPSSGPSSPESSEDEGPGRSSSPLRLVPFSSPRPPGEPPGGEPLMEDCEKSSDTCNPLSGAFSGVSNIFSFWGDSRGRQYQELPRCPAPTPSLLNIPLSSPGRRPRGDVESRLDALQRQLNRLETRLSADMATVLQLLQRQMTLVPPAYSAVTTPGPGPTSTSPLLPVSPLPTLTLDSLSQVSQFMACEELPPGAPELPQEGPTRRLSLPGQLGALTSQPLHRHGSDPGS
Procedure, shortened: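 hERG was tested in an automated FastPatch patch-clamp assay, giving an EC50 readout.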

Cytochrome P450 1A2 = target: T1, Cytochrome P450 1A2 (Homo sapiens, UniProt P05177); experiment: Inhibition of human CYP1A2; format: ADME
T1 sequence (P05177 whole entry): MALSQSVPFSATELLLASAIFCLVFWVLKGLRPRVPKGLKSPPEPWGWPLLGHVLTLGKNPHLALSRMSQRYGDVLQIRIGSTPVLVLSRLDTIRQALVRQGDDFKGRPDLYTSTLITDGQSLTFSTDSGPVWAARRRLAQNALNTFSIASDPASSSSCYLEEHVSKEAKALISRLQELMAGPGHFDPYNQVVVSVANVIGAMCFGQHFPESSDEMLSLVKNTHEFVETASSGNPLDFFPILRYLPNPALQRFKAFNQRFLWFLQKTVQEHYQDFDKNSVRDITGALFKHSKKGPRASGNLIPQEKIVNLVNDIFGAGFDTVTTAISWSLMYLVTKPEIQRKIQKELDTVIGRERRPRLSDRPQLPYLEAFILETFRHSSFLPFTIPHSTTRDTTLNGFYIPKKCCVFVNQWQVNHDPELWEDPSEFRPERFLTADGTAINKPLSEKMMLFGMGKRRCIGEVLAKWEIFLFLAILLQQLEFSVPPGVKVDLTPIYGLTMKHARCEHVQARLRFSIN

Plasma [5] = experiment: Fraction unbound in dog plasma; format: ADME, cell-free, Canis lupus familiaris
Cytochrome P450 2D6 = Cytochrome P450 2D6 (Homo sapiens, UniProt P10635); experiment: Inhibition of human CYP2D6; format: ADME
Sequence of Cytochrome P450 2D6 (P10635 whole entry): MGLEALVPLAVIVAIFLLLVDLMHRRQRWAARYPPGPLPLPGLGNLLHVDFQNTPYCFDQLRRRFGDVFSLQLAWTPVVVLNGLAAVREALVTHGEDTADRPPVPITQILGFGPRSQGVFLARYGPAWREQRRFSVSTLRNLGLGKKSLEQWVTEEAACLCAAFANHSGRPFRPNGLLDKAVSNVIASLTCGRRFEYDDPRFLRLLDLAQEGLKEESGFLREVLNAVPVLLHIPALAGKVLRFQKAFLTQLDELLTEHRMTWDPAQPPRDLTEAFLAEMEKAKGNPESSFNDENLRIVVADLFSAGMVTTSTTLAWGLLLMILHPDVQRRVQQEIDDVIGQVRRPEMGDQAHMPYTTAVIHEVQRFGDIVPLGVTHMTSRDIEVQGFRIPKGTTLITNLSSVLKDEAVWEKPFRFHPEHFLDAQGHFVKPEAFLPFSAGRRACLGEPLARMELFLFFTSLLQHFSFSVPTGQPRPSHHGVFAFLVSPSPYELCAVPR

Plasma [6] = experiment: Fraction unbound in human plasma; format: ADME, cell-free
[7] = Apparent permeability across human Caco2 cells; format: ADME, cell-based; conditions: Caco-2
Plasma [8] = experiment: Fraction unbound in monkey plasma; format: ADME, cell-free, Macaca mulatta; conditions: rhesus monkey
Plasma [9] = experiment: Fraction unbound in mouse plasma; format: ADME, cell-free
Rattus norvegicus = experiment: Antialzheimer activity in Fischer rat assessed as reduction in amyloid beta 42 level in brain at 10 mg/kg, po; format: functional; set-up: scale not given: the % may be the effect or the level left
Salmonella typhimurium = experiment: Mutagenicity in Salmonella typhimurium; format: toxicity, organism-based; conditions: salmonella enterica subsp. enterica serovar typhimurium
[10] = target: T2, Prostaglandin G/H synthase 2 (Homo sapiens, UniProt P35354); experiment: Inhibition of COX2
T2 sequence (P35354 whole entry): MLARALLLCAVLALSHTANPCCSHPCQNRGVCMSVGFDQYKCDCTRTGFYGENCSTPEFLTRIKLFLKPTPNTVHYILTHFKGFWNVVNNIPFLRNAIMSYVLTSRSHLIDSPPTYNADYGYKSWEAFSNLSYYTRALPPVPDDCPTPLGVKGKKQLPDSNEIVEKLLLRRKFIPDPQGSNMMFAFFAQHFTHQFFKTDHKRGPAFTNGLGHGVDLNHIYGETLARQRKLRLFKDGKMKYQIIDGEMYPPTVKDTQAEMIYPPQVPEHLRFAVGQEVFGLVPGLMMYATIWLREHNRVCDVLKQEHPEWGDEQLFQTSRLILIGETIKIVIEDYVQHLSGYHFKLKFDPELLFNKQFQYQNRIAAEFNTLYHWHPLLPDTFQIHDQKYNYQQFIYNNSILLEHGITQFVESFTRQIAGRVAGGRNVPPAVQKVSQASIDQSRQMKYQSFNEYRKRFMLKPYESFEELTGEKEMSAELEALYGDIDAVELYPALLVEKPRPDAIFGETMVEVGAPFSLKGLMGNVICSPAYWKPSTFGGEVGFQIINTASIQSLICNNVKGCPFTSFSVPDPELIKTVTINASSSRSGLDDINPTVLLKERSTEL

Plasma [11] = experiment: Fraction unbound in rat plasma; format: ADME, cell-free
Cytochrome P450 2C9 = Cytochrome P450 2C9 (Homo sapiens, UniProt P11712); experiment: Inhibition of human CYP2C9; format: ADME
Sequence of Cytochrome P450 2C9 (P11712 whole entry): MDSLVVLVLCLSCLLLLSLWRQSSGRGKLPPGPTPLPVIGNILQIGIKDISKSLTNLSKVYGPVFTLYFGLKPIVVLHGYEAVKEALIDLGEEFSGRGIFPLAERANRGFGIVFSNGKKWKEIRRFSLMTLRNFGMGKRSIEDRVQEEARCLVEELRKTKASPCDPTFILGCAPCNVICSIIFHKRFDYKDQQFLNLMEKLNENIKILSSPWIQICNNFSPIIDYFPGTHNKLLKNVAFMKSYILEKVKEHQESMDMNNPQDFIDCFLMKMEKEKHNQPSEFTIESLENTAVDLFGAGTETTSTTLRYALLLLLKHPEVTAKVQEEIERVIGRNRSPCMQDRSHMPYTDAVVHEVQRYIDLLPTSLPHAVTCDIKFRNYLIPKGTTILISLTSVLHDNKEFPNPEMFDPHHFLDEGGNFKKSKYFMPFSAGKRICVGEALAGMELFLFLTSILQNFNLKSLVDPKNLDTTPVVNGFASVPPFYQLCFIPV

Gamma-secretase = experiment: Modulation of gamma-secretase in human H4 cells expressing wild type APP assessed as reduction in amyloid beta42 level; format: cell-based
Cynomolgus monkey = experiment: Antialzheimer activity in cynomolgus monkey assessed as reduction in amyloid beta 42 level in plasma at 10 mg/kg, po at 5 hrs; format: functional, Macaca fascicularis; set-up: scale not given: the % may be the effect or the level left
Cytochrome P450 2C19 = Cytochrome P450 2C19 (Homo sapiens, UniProt P33261); experiment: Inhibition of human CYP2C19; format: ADME
Sequence of Cytochrome P450 2C19 (P33261 whole entry): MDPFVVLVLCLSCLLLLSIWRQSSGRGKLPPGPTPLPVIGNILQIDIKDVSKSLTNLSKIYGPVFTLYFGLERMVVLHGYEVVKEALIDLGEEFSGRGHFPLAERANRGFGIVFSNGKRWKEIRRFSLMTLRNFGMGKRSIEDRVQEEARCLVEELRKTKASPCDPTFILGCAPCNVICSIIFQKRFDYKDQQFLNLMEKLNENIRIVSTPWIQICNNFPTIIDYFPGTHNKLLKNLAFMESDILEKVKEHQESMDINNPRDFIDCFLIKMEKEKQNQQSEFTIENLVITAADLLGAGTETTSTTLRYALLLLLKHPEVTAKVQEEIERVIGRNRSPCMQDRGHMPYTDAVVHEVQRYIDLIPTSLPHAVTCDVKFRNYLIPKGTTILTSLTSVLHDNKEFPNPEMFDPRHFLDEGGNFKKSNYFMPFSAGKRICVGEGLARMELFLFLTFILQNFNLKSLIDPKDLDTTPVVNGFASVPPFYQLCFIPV

[12] = target: Prostaglandin G/H synthase 1 (Homo sapiens, UniProt P23219); experiment: Inhibition of COX1
Sequence of Prostaglandin G/H synthase 1 (P23219 whole entry): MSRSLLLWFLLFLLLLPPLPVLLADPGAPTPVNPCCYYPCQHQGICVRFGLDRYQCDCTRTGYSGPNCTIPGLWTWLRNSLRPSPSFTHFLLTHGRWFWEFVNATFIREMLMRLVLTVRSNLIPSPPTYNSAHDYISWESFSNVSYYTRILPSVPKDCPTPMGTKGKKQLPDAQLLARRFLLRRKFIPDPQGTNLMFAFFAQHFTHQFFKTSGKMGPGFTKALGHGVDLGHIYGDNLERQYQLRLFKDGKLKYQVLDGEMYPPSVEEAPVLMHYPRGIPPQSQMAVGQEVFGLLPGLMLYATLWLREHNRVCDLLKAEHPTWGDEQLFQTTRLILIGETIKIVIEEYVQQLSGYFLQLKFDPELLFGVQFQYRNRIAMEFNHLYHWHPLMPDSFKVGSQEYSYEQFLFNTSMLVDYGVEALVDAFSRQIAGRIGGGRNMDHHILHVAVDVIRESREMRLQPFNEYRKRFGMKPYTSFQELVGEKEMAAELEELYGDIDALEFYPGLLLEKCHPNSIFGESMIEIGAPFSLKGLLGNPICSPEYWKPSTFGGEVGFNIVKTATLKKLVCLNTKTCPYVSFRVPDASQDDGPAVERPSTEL

[13] = Modulation of gamma-secretase
[14] = Ratio of tarenflurbil EC50 to compound EC50 for gamma-secretase

EC50 [1]: 0.11 µM
concentration (Plasma [2]): 7.4 µM
concentration (Brain): 6.6 µM
EC50 [3]: 0.15 µM
Structure (SMILES): CC1CCN([C@@H](c2ccc(F)cc2)c2ccc([C@H](C)C(=O)O)cc2-c2ccc(C(F)(F)F)cc2)CC1
Activity (CHO): inactive
Activity (Mus musculus): 38%
EC50 [4]: 4.6 µM

IC50 (Cytochrome P450 1A2): > 35 µM
Fu (Plasma [5]): < 0.1%
EC50 [1]: 0.15 µM
IC50 (Cytochrome P450 2D6): > 35 µM
Fu (Plasma [6]): < 0.1%
Papp [7]: 43.8 ×10⁻⁶ cm/s
Fu (Plasma [8]): < 0.1%
Fu (Plasma [9]): < 0.1%
IC50 [10]: 27 µM
Fu (Plasma [11]): < 0.1%
IC50 (Cytochrome P450 2C9): > 35 µM
concentration (Plasma [2]): 10 µM
EC50 (Gamma-secretase): 0.07 µM
concentration (Brain): 4.6 µM
IC50 (Cytochrome P450 2C19): > 35 µM
IC50 [12]: 35 µM
EC50 [3]: 0.17 µM
Structure (SMILES): CC1CCN([C@H](c2ccc(F)cc2)c2ccc([C@@H](C)C(=O)O)cc2-c2ccc(C(F)(F)F)cc2)CC1
Activity (Rattus norvegicus): 30%
Activity (Salmonella typhimurium): Non-toxic
Activity (Cynomolgus monkey): 30%
Activity (Mus musculus): 40%
EC50 [4]: 15 µM

EC50 [13]: 40 µM
Ratio EC50 [14]: 7
Structure (SMILES): O=C(O)C1(c2ccc(-c3ccc(Cl)c(Cl)c3)c(F)c2)CC1
